Source: ChEMBL document CHEMBL1143257, “Structure-activity relationships of novel HIV-1 protease inhibitors containing the 3-amino-2-chlorobenzoyl-allophenylnorstatine structure” (Bioorg Med Chem, 2008)

Key:
[1] = system: Human immunodeficiency virus 1; assay: Antiviral activity against HIV1 mutant strain 6; assay type: functional, organism-based
[2] = system: Human immunodeficiency virus 1; assay: Antiviral activity against HIV1 mutant strain 1; assay type: functional, organism-based
Method in brief: (§1)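 PhenoSense phenotypic susceptibility assay on multi-drug-resistant clinical HIV-1 protease variant strains, run in parallel with a wild-type reference. EC50 read in µM. Fold change is mutant EC50 divided by wild-type EC50.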

[3] = system: Human immunodeficiency virus 1; assay: Antiviral activity against HIV1 mutant strain 7; assay type: functional, organism-based
Method in brief: (§2)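 PhenoSense phenotypic assay. Strain 7 protease mutations include T4A, L10I, K20R, L23I, L33F, E35D, M36I, K43T, M46L. EC50 in µM. Fold change is versus the wild-type EC50.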

[4] = system: Human immunodeficiency virus 1; assay: Antiviral activity against wild type HIV1; assay type: functional, organism-based
[5] = system: Human immunodeficiency virus 1; assay: Antiviral activity against HIV1 3B in presence of 50% human serum; assay type: functional, organism-based; conditions: Human immunodeficiency virus 1, 3B
[6] = system: Human immunodeficiency virus 1; assay: Antiviral activity against HIV1 mutant strain 4; assay type: functional, organism-based
[7] = system: Human immunodeficiency virus 1; assay: Antiviral activity against HIV1 3B; assay type: functional, organism-based; conditions: Human immunodeficiency virus 1, 3B
[8] = system: Human immunodeficiency virus 1; assay: Antiviral activity against HIV1 mutant strain 5; assay type: functional, organism-based
[9] = system: Human immunodeficiency virus 1; assay: Antiviral activity against HIV1 mutant strain 3; assay type: functional, organism-based
[10] = system: Human immunodeficiency virus 1; assay: Antiviral activity against HIV1 mutant strain 2; assay type: functional, organism-based
Method in brief: (§3)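 PhenoSense phenotypic assay. Strain 2 protease carries L10I, G16A, K45V, F53L, I54V, K55N, D60E, L63P, A71V, I72K, V77I, V82F, I84V, L90M, I93L. EC50 in µM. Fold change is versus the wild-type EC50.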

[11] = system: Human immunodeficiency virus 1; assay: Ratio of EC50 for HIV1 mutant strain 5 to EC50 for wild type HIV1; assay type: functional
Protease = Protease (Human immunodeficiency virus 1, UniProt Q9YQ12); assay: Inhibition of HIV1 protease
Chain of Protease (Q9YQ12 whole entry): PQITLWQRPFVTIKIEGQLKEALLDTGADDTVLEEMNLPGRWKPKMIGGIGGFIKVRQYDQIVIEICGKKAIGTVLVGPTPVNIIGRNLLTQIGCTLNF

[12] = system: Human immunodeficiency virus 1; assay: Ratio of EC50 for HIV1 mutant strain 3 to EC50 for wild type HIV1; assay type: functional
[13] = system: Human immunodeficiency virus 1; assay: Ratio of EC50 for HIV1 mutant strain 4 to EC50 for wild type HIV1; assay type: functional
[14] = system: Human immunodeficiency virus 1; assay: Ratio of EC50 for HIV1 mutant strain 2 to EC50 for wild type HIV1; assay type: functional; method in brief: as §3
[15] = system: Human immunodeficiency virus 1; assay: Ratio of EC50 for HIV1 mutant strain 1 to EC50 for wild type HIV1; assay type: functional; method in brief: as §1
[16] = system: Human immunodeficiency virus 1; assay: Ratio of EC50 for HIV1 mutant strain 6 to EC50 for wild type HIV1; assay type: functional
[17] = system: Human immunodeficiency virus 1; assay: Ratio of EC50 for HIV1 mutant strain 7 to EC50 for wild type HIV1; assay type: functional; method in brief: as §2
Liver [18] = assay: Metabolic stability in dog liver microsomes assessed as compound remaining in presence of NADPH by RP-HPLC; assay type: ADME, Canis lupus familiaris, Microsome
Method in brief: (§4)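 Test drug at 5 µM incubated with liver microsomes (0.5 mg/ml) plus cofactor (1 mM NADPH or 5 mM UDPGA) at 37 °C for 30 min. Residual drug measured by RP-HPLC. Values are the mean percent remaining of duplicates.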

[19] = Metabolic stability in human liver microsomes assessed as compound remaining at 5 uM in presence of UDPGA by RP-HPLC; assay type: ADME, Microsome; conditions: read-out: Stability; method in brief: as §4
Liver [20] = assay: Metabolic stability in dog liver microsomes assessed as compound remaining in presence of UDPGA by RP-HPLC; assay type: ADME, Canis lupus familiaris, Microsome; method in brief: as §4
[21] = Oral bioavailability in Beagle dog at 15 mg/kg; assay type: ADME, organism-based, Canis lupus familiaris; conditions: in vivo
[22] = AUC in Beagle dog at 15 mg/kg, po; assay type: ADME, organism-based, Canis lupus familiaris; set-up: dose 15 mg/kg, route oral; conditions: plasma
[23] = Cmax in Beagle dog at 15 mg/kg, po; assay type: ADME, organism-based, Canis lupus familiaris; set-up: dose 15 mg/kg, route oral; conditions: in vivo
[24] = Plasma clearance in Beagle dog at 15 mg/kg, iv; assay type: ADME, organism-based, Canis lupus familiaris; set-up: dose 15 mg/kg, route intravenous
[25] = Plasma concentration in Beagle dog at 15 mg/kg, po after 12 hrs; assay type: ADME, organism-based, Canis lupus familiaris; set-up: dose 15 mg/kg, route oral
[26] = Volume of distribution at steady state in Beagle dog at 15 mg/kg, iv; assay type: ADME, organism-based, Canis lupus familiaris; set-up: dose 15 mg/kg, route intravenous; conditions: in vivo, read-out: Vdss
[27] = Metabolic stability in human liver microsomes assessed as compound remaining at 5 uM in presence of NADPH by RP-HPLC; assay type: ADME, Microsome; conditions: read-out: Stability; method in brief: as §4
[28] = Tmax in Beagle dog at 15 mg/kg, po; assay type: ADME, organism-based, Canis lupus familiaris; set-up: dose 15 mg/kg, route oral; conditions: in vivo
[29] = Metabolic stability in rat liver microsomes assessed as compound remaining at 5 uM by RP-HPLC; assay type: ADME, Microsome; conditions: read-out: Stability; method in brief: as §4
[30] = Metabolic stability in rat liver microsomes assessed as compound remaining at 5 uM in presence of 0.5 uM ritonavir by RP-HPLC; assay type: ADME, Microsome; conditions: with ritonavir 0.5 uM, read-out: Stability
[31] = Metabolic stability in human liver microsomes assessed as compound remaining at 5 uM by RP-HPLC; assay type: ADME, Microsome; conditions: read-out: Stability; method in brief: as §4
[32] = Metabolic stability in human liver microsomes assessed as compound remaining at 5 uM in presence of 2.5 uM ritonavir by RP-HPLC; assay type: ADME, Microsome; conditions: with ritonavir 2.5 uM, read-out: Stability
[33] = Metabolic stability in rat liver microsomes assessed as compound remaining at 5 uM in presence of 2.5 uM ritonavir by RP-HPLC; assay type: ADME, Microsome; conditions: with ritonavir 2.5 uM, read-out: Stability
[34] = Metabolic stability in dog liver microsomes assessed as compound remaining at 5 uM in presence of 2.5 uM ritonavir by RP-HPLC; assay type: ADME, Canis lupus familiaris, Microsome; conditions: with ritonavir 2.5 uM, read-out: Stability
[35] = Metabolic stability in dog liver microsomes assessed as compound remaining at 5 uM by RP-HPLC; assay type: ADME, Canis lupus familiaris, Microsome; conditions: read-out: Stability; method in brief: as §4
[36] = Metabolic stability in human liver microsomes assessed as compound remaining at 5 uM in presence of 0.5 uM ritonavir by RP-HPLC; assay type: ADME, Microsome; conditions: with ritonavir 0.5 uM, read-out: Stability
[37] = Metabolic stability in dog liver microsomes assessed as compound remaining at 5 uM in presence of 0.5 uM ritonavir by RP-HPLC; assay type: ADME, Canis lupus familiaris, Microsome; conditions: with ritonavir 0.5 uM, read-out: Stability

SMILES	EC50 [1] [nM]	EC50 [2] [nM]	EC50 [3] [nM]	EC50 [4] [nM]	EC50 [5] [nM]	EC50 [6] [nM]	EC50 [7] [nM]	EC50 [8] [nM]	EC50 [9] [nM]	EC50 [10] [nM]	Ratio EC50 [11]	Ki (Protease) [nM]	Ratio EC50 [12]	Ratio EC50 [13]	Ratio EC50 [14]	Ratio EC50 [15]	Ratio EC50 [16]	Ratio EC50 [17]	Stability (Liver [18]) [%]	remaining at 5 µM [19] [%]	also measured
CC(C)(C)NC(=O)[C@@H]1C[C@@H]2CCCC[C@@H]2CN1C[C@@H](O)[C@H](Cc1ccccc1)NC(=O)[C@H](CC(N)=O)NC(=O)c1ccc2ccccc2n1	158	> 500	141	1.9	50	> 500	7	> 500	> 500	97	–	–	–	–	–	–	–	–	–	–	–
CC(C)CN(C[C@@H](O)[C@H](Cc1ccccc1)NC(=O)O[C@H]1CCOC1)S(=O)(=O)c1ccc(N)cc1	432	98	165	14	95	51	16	615	143	350	43	0.359	10	4	25	7	30	12	–	–	–
COc1cccc(C[C@H](NC(=O)c2cccc(N)c2Cl)[C@H](O)C(=O)N2CCC(C)(C)[C@H]2C(=O)NCc2c(C)cccc2C)c1	–	–	–	–	87	–	36	–	–	–	–	0.75	–	–	–	–	–	–	69	> 95	Stability (Liver [20]): > 95%; bioavailability [21]: 146%; AUC [22]: 36.7 µM·h; Cmax [23]: 5000 nM; clearance [24]: 16.7 mL/min/kg; concentration at 12 h [25]: 710 nM; Vd [26]: 1.9 L/kg; remaining at 5 µM [27]: 83%; Tmax [28]: 60 min
Cc1ccccc1CNC(=O)[C@H]1N(C(=O)[C@@H](O)[C@H](Cc2ccccc2)NC(=O)c2cccc(O)c2C)CSC1(C)C	–	–	–	–	52	–	26	–	–	–	–	0.035	–	–	–	–	–	–	49	55	remaining at 5 µM [29]: 12%; Stability (Liver [20]): 91%; remaining at 5 µM [30]: 16%; remaining at 5 µM [31]: 13%; bioavailability [21]: 25%; AUC [22]: 6.5 µM·h; remaining at 5 µM [32]: 59%; Cmax [23]: 3100 nM; remaining at 5 µM [33]: 31%; remaining at 5 µM [34]: 93%; clearance [24]: 15 mL/min/kg; concentration at 12 h [25]: 30 nM; Vd [26]: 1.6 L/kg; remaining at 5 µM [27]: 27%; remaining at 5 µM [35]: 46%; remaining at 5 µM [36]: 56%; Tmax [28]: 30 min; remaining at 5 µM [37]: 92%
CC(C)(C)NC(=O)[C@@H]1CN(Cc2cccnc2)CCN1C[C@@H](O)C[C@@H](Cc1ccccc1)C(=O)N[C@H]1c2ccccc2C[C@H]1O	819	401	145	7.6	87	113	23	> 1500	753	464	–	–	–	–	–	–	–	–	–	–	–
Cc1c(O)cccc1C(=O)N[C@@H](CSc1ccccc1)[C@H](O)CN1C[C@H]2CCCC[C@H]2C[C@H]1C(=O)NC(C)(C)C	> 1500	452	515	5.4	293	> 1500	19	776	413	346	141	0.931	75	>273	64	82	>273	94	–	–	–
COC(=O)N[C@H](C(=O)N[C@@H](Cc1ccccc1)[C@@H](O)CN(Cc1ccc(-c2ccccn2)cc1)NC(=O)[C@@H](NC(=O)OC)C(C)(C)C)C(C)(C)C [ATAZANAVIR]	134	92	74	1.5	9	95	< 4	266	23	48	180	0.05	16	64	32	62	90	50	83	> 95	Stability (Liver [20]): > 95%; bioavailability [21]: 102%; AUC [22]: 15 µM·h; Cmax [23]: 4200 nM; clearance [24]: 26.7 mL/min/kg; concentration at 12 h [25]: 50 nM; Vd [26]: 2 L/kg; remaining at 5 µM [27]: 83%; Tmax [28]: 30 min
Cc1cccc(C)c1OCC(=O)N[C@@H](Cc1ccccc1)[C@@H](O)C[C@H](Cc1ccccc1)NC(=O)[C@H](C(C)C)N1CCCNC1=O [LOPINAVIR]	411	214	212	3.7	8	66	8	807	657	251	–	–	–	–	–	–	–	–	–	–	remaining at 5 µM [29]: 11%; remaining at 5 µM [30]: 83%; remaining at 5 µM [31]: 10%; remaining at 5 µM [32]: > 95%; remaining at 5 µM [33]: > 95%; remaining at 5 µM [34]: > 95%; remaining at 5 µM [35]: 16%; remaining at 5 µM [36]: > 95%; remaining at 5 µM [37]: 83%
CC(C)c1nc(CN(C)C(=O)N[C@H](C(=O)N[C@@H](Cc2ccccc2)C[C@H](O)[C@H](Cc2ccccc2)NC(=O)OCc2cncs2)C(C)C)cs1 [RITONAVIR]	> 3000	1730	> 3000	16	41	1000	2	> 3000	> 3000	> 3000	–	–	–	–	–	–	–	–	–	–	–
